Tests used:
Histone deacetylase 8 = target: T1, Histone deacetylase 8 (Homo sapiens, UniProt Q9BY41); assay: Inhibition of HDAC8 from human HeLa cells nuclear extract by cell free fluorimetric assay
T1 sequence (Q9BY41 whole entry): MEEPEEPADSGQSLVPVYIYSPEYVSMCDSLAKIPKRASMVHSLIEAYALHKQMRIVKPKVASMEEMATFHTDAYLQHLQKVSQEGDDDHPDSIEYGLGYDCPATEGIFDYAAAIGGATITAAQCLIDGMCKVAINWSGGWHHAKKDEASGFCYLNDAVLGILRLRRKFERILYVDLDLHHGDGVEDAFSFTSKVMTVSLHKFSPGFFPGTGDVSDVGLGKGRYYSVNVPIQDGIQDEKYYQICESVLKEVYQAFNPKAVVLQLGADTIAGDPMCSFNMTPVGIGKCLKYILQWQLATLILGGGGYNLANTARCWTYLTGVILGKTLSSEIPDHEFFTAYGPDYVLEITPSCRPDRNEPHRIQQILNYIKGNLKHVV

NCI-H69 = assay: Cytotoxicity against human NCI-H69 cells after 72 hrs by trypan blue exclusion assay; format: functional, cell-based; details: NCI-H69, 72 h
HMEC = assay: Cytotoxicity against HMEC after 72 hrs by trypan blue exclusion assay; format: ADME, cell-based; details: Homo sapiens
SK-MES-1 = assay: Cytotoxicity against human SKMES1 cells after 72 hrs by trypan blue exclusion assay; format: functional, cell-based; details: SK-MES-1, 72 h
[1] = target: T2, Protein deacetylase HDAC6 (Homo sapiens, UniProt Q9UBN7); assay: Inhibition of HDAC6 from human HeLa cells nuclear extract by cell free fluorimetric assay
T2 sequence (Q9UBN7 whole entry): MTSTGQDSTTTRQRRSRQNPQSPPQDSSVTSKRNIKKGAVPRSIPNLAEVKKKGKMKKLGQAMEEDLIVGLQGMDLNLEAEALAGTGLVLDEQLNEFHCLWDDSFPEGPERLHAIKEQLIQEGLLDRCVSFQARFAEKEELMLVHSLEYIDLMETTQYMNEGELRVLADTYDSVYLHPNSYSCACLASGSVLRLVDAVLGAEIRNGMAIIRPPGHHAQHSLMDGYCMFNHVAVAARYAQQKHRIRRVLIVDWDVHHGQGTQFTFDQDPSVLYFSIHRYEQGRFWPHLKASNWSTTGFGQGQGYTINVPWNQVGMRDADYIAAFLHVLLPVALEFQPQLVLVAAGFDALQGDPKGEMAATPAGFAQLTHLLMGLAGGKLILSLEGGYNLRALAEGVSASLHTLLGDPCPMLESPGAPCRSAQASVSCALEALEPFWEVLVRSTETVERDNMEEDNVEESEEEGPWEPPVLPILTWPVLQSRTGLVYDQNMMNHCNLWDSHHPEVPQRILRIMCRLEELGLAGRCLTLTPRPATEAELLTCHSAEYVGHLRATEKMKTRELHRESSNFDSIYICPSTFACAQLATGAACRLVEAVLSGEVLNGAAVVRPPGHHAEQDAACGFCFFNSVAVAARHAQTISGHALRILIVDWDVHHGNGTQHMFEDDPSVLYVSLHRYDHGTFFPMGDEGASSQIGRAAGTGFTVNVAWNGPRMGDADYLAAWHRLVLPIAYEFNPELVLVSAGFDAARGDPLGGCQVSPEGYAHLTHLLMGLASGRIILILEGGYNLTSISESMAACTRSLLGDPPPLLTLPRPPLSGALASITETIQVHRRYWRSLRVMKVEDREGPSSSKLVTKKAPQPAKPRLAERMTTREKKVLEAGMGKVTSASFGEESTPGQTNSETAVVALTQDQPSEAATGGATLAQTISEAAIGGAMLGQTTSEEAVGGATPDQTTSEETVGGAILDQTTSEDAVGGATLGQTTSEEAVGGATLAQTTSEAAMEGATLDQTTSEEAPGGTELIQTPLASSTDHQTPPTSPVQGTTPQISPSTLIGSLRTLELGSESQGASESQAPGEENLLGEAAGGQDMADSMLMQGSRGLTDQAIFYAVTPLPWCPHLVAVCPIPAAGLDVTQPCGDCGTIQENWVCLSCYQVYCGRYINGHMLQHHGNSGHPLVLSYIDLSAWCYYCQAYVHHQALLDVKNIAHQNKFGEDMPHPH

[2] = target: Histone deacetylase (HDAC1 and HDAC2) (Homo sapiens, UniProt Q13547+Q92769); assay: Inhibition of HDAC1/2 from human HeLa cells nuclear extract by cell free fluorimetric assay; format: cell-based
DU-145 = assay: Cytotoxicity against human DU145 cells after 72 hrs by trypan blue exclusion assay; format: functional, cell-based; details: DU-145, 72 h
Procedure, shortened: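 DU-145 prostate cancer cells kept in recommended complete medium at 37 °C, 5% CO₂, passaged 24 h before dosing. Compounds taken from 10 mM DMSO stocks and diluted in DMSO plus fresh medium, final DMSO 0.1%; control wells got fresh medium only. Viability read by trypan blue staining after 72 h. EC₅₀ = concentration giving 50% loss of viability, from duplicate of four simultaneous experiments.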

[3] = Cytotoxicity against human primary lung fibroblasts after 72 hrs by trypan blue exclusion assay; format: ADME, cell-based; details: Fibroblast

| IC50 (Histone deacetylase 8) [nM] | IC50 [1] [nM] | IC50 [2] [nM] | SMILES | EC50 (NCI-H69) [nM] | EC50 (HMEC) [nM] | EC50 (SK-MES-1) [nM] | EC50 (DU-145) [nM] | EC50 [3] [nM] |
| --- | --- | --- | --- | --- | --- | --- | --- | --- |
| 994 | 78 | 13.9 | CC[C@H]1OC(=O)[C@H](C)[C@@H](O[C@H]2C[C@@](C)(OC)[C@@H](O)[C@H](C)O2)[C@H](C)[C@@H](O[C@@H]2O[C@H](C)C[C@H](N(C)Cc3ccc(-c4cn(CCCCCCC(=O)NO)nn4)cc3)[C@H]2O)[C@](C)(O)C[C@@H](C)CN(C)[C@H](C)[C@@H](O)[C@]1(C)O | 3450 | > 10000 | 2330 | 1880 | > 10000 |
|  | 89.3 | 4.1 | CC[C@H]1OC(=O)[C@H](C)[C@@H](O[C@H]2C[C@@](C)(OC)[C@@H](O)[C@H](C)O2)[C@H](C)[C@@H](O[C@@H]2O[C@H](C)C[C@H](N(C)Cc3ccc(-c4cn(CCCCCCC(=O)NO)nn4)cc3)[C@H]2O)[C@](C)(OC)C[C@@H](C)C(=O)[C@H](C)[C@@H](O)[C@]1(C)O | 1450 | > 10000 | 1330 | 1120 | > 10000 |
| 1020 | 117 | 10.6 | CC[C@H]1OC(=O)[C@H](C)[C@@H](O)[C@H](C)[C@@H](O[C@@H]2O[C@H](C)C[C@H](N(C)Cc3ccc(-c4cn(CCCCCCC(=O)NO)nn4)cc3)[C@H]2O)[C@](C)(O)C[C@@H](C)CN(C)[C@H](C)[C@@H](O)[C@]1(C)O | 3010 | > 10000 | 2560 | 1970 | > 10000 |
